Data taken from ChEMBL document CHEMBL1154249, “Semisynthesis and biological evaluation of abietane-type diterpenes. Revision of the structure of rosmaquinone” (J Nat Prod, 2009).
In brackets after ≈: the same amount, converted by molar mass.

Columns and labels:
Enterococcus faecalis = test: Antibacterial activity against Enterococcus faecalis ATCC 29212 after 24 hrs by broth dilution assay; format: functional; settings: ATCC 29212, 24 h
How it was run: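 Microdilution in brain heart infusion broth, shaken at 37 °C, about (1-5) × 10^5 cfu/mL start, DMSO ≤1% v/v with matched controls, in triplicate. OD550 read. Clear wells at 24 h were subcultured in duplicate onto brain heart infusion agar and counted after overnight incubation. MIC is the lowest concentration giving growth inhibition.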

Vero [1] = test: Cytotoxicity against african green monkey Vero cells at exponential phase of growth after 48 hrs by MTT assay; format: cell-based, Chlorocebus sabaeus
How it was run: (§1)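 Monolayers grown in DMEM with 5% fetal calf serum and penicillin-streptomycin at 37 °C, 5% CO2. 2×10^4 cells/well in lag or log phase were exposed for 48 h to a concentration series of compounds predissolved in DMSO. MTT formazan was dissolved in DMSO and read at 550 nm. IC50 taken from the curve; three independent experiments.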

HEp-2 [2] = test: Cytotoxicity against human Hep2 cells at lag phase of growth after 48 hrs by MTT assay; format: functional, cell-based; how it was run: as §1
A549 [3] = test: Cytotoxicity against human A549 cells at exponential phase of growth after 48 hrs by MTT assay; format: functional, cell-based; how it was run: as §1
MCF7 [4] = test: Cytotoxicity against human […] cells at exponential phase of growth after 48 hrs by MTT assay; format: functional, cell-based; how it was run: as §1
Staphylococcus aureus = test: Antibacterial activity against Staphylococcus aureus ATCC 6538 after 24 hrs by broth dilution assay; format: functional
[5] = tested on: Mycolicibacterium smegmatis; test: Antibacterial activity against Mycobacterium smegmatis ATCC 19420 after 48 hrs by broth dilution assay; format: functional; settings: ATCC 19420, 48 h
How it was run: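 Brain heart infusion broth with 0.06% Tween 80, 37 °C on a rotary shaker, inoculum about (1-5) × 10^5 cfu/mL, DMSO ≤1% v/v with matched controls, in triplicate. OD550 monitored.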

Bacillus subtilis = test: Antibacterial activity against Bacillus subtilis ATCC 6051 after 24 hrs by broth dilution assay; format: functional
HeLa [6] = test: Cytotoxicity against human HeLa cells at exponential phase of growth after 48 hrs by MTT assay; format: functional, cell-based; how it was run: as §1
Escherichia coli = test: Antibacterial activity against Escherichia coli ATCC 9637 after 24 hrs by broth dilution assay; format: functional; settings: ATCC 9637, 24 h
How it was run: (§2)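 Microdilution in nutrient broth at 37 °C, about (1-5) × 10^5 cfu/mL inoculum, compounds in DMSO (≤1% v/v, matched DMSO controls), in triplicate. Growth followed by OD550. Wells without visible growth after 24 h on a rotary shaker were subcultured in duplicate onto nutrient agar and colonies counted after overnight incubation. MIC is the lowest concentration inhibiting growth at 24 h.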

HEp-2 [7] = test: Cytotoxicity against human Hep2 cells at exponential phase of growth after 48 hrs by MTT assay; format: functional, cell-based; how it was run: as §1
A549 [8] = test: Cytotoxicity against human A549 cells at lag phase of growth after 48 hrs by MTT assay; format: functional, cell-based; how it was run: as §1
[9] = tested on: Staphylococcus epidermidis; test: Antibacterial activity against Staphylococcus epidermidis ATCC 14990 after 24 hrs by broth dilution assay; format: functional; how it was run: as §2
Candida albicans = test: Antibacterial activity against Candida albicans CECT 1039 after 24 hrs by broth dilution assay
MCF7 [10] = test: Cytotoxicity against human MCF7 cells at lag phase of growth after 48 hrs by MTT assay; format: functional, cell-based; how it was run: as §1
Pseudomonas aeruginosa = test: Antibacterial activity against Pseudomonas aeruginosa AK958 after 24 hrs by broth dilution assay; format: functional; settings: AK958, 24 h; how it was run: as §2
Vero [11] = test: Cytotoxicity against african green monkey Vero cells at lag phase of growth after 48 hrs by MTT assay; format: cell-based, Chlorocebus sabaeus; how it was run: as §1
Bacillus cereus = test: Antibacterial activity against Bacillus cereus ATCC 21772 after 24 hrs by broth dilution assay; format: functional
Proteus mirabilis = test: Antibacterial activity against Proteus mirabilis CECT 170 after 24 hrs by broth dilution assay; format: functional; settings: CECT 170, 24 h; how it was run: as §2
HeLa [12] = test: Cytotoxicity against human HeLa cells at lag phase of growth after 48 hrs by MTT assay; format: functional, cell-based; how it was run: as §1
Salmonella = test: Antibacterial activity against Salmonella CECT 4569 after 24 hrs by broth dilution assay; format: functional; settings: CECT 4569, 24 h; how it was run: as §2
[13] = Chlorocebus sabaeus, Vero, 48 h, read-out: IC50
[14] = Homo sapiens, HEp-2, 48 h, read-out: IC50
[15] = Homo sapiens, A549, 48 h, read-out: IC50
[16] = Homo sapiens, MCF7, 48 h, read-out: IC50
[17] = Homo sapiens, HeLa, 48 h, read-out: IC50

SMILES | MIC (Enterococcus faecalis) [µg/mL] | IC50 (Vero [1]; [13]) [µM] | IC50 (HEp-2 [2]; [14]) [µM] | IC50 (A549 [3]; [15]) [µM] | IC50 (MCF7 [4]; [16]) [µM] | MIC (Staphylococcus aureus) [µg/mL] | MIC [5] [µg/mL] | MIC (Bacillus subtilis) [µg/mL] | IC50 (HeLa [6]; [17]) [µM] | MIC (Escherichia coli) [µg/mL] | IC50 (HEp-2 [7]; [14]) [µM] | MIC [9] [µg/mL] | MIC (Candida albicans) [µg/mL] | IC50 (MCF7 [10]; [16]) [µM] | MIC (Pseudomonas aeruginosa) [µg/mL] | IC50 (Vero [11]; [13]) [µM] | MI50 (Bacillus cereus) [µg/mL] | MIC (Proteus mirabilis) [µg/mL] | IC50 (HeLa [12]; [17]) [µM] | MIC (Salmonella) [µg/mL] | also measured
COC(=O)C1=C2C=C(C(C)C)COC2(O)[C@H]2OC(=O)[C@@]13CCCC(C)(C)[C@H]23 (some centres undefined) | > 40 | > 60 | > 60 | 39.4 | 42.6 | >40 | > 40 | >40 | > 60 | > 40 | > 60 | >40 | >40 | > 60 | > 40 | > 60 | >40 | > 40 | > 60 | > 40 | IC50 (A549 [8]; [15]): > 60 µM
C[C@H]1COc2c1cc1c(c2O)[C@@]23CCCC(C)(C)[C@@H]2C[C@@H]1OC3=O | > 40 | > 60 | > 60 | 51.5 | > 60 | >40 | > 40 | >40 | 37.8 | > 40 | > 60 | >40 | >40 | > 60 | > 40 | > 60 | >40 | > 40 | 56.1 | > 40 | IC50 (A549 [8]; [15]): > 60 µM
C[C@H]1COC2=C1C(=O)C1=C(C2=O)[C@@]23CCCC(C)(C)[C@@H]2C[C@@H]1OC3=O | > 40 | > 58.4 | > 58.4 | 40.4 | 18.4 | >40 | > 40 | >40 | 17.5 | > 40 | 39.8 | >40 | >40 | 33 | > 40 | > 58.4 | >40 | > 40 | 50.3 | > 40 | IC50 (A549 [8]; [15]): > 58.4 µM
Cc1coc2c1C(=O)C1=C(C2=O)[C@@]23CCCC(C)(C)[C@@H]2C[C@@H]1OC3=O | > 40 | > 58.8 | – | > 58.8 | > 58.8 | >40 | > 40 | >40 | > 58.8 | > 40 | – | >40 | >40 | > 58.8 | > 40 | > 58.8 | >40 | > 40 | > 58.8 | > 40 | IC50 (A549 [8]; [15]): 48.8 µM
CC(C)C1=CC2=C(C(=O)C1=O)[C@@]13CCCC(C)(C)[C@@H]1C[C@@H]2OC3=O | > 40 | – | > 60 | – | – | >40 | > 40 | >40 | 40.2 | > 40 | > 60 | >40 | >40 | – | > 40 | – | >40 | > 40 | > 60 | > 40 | –
CC(=O)OC[C@H](C)C1=C(OC(C)=O)C(O)C2=C(C1=O)[C@@H]1C[C@H]3C(C)(C)CCC[C@]23C(=O)O1 (some centres undefined) | > 40 | > 45 | > 45 | – | > 45 | >40 | > 40 | >40 | 40.5 | > 40 | > 45 | >40 | >40 | > 45 | > 40 | > 45 | >40 | > 40 | 33.8 | > 40 | –
COc1c2c(c(O)c3c1[C@@H](C)CO3)[C@@]13CCCC(C)(C)[C@@H]1C[C@@H]2OC3=O | > 40 | – | – | – | – | >40 | > 40 | >40 | – | > 40 | – | >40 | >40 | – | > 40 | – | >40 | > 40 | – | > 40 | IC50 (Vero [1]; vero): Not Active; IC50 (HEp-2 [2]; hep-2): Not Active; IC50 (A549 [3]; a549): Not Active; IC50 (MCF7 [4]; mcf7): Not Active; IC50 (HeLa [6]; hela): Not Active; IC50 (HEp-2 [7]; hep-2): Not Active; IC50 (MCF7 [10]; mcf7): Not Active; IC50 (Vero [11]; vero): Not Active; IC50 (HeLa [12]; hela): Not Active
COc1c(C(C)C)cc2c(c1OC)[C@@]13CCCC(C)(C)[C@@H]1[C@H](OC3=O)[C@@H]2OCc1ccccc1 | > 40 | – | – | – | – | >40 | > 40 | >40 | – | > 40 | – | >40 | >40 | – | > 40 | – | >40 | > 40 | – | > 40 | IC50 (Vero [1]; vero): Not Active; IC50 (HEp-2 [2]; hep-2): Not Active; IC50 (A549 [3]; a549): Not Active; IC50 (MCF7 [4]; mcf7): Not Active; IC50 (HeLa [6]; hela): Not Active; IC50 (HEp-2 [7]; hep-2): Not Active; IC50 (A549 [8]; a549): Not Active; IC50 (MCF7 [10]; mcf7): Not Active; IC50 (Vero [11]; vero): Not Active; IC50 (HeLa [12]; hela): Not Active
COC(=O)C1=C(/C=C(\C(=O)OC)C(C)C)[C@@H]2C[C@H]3C(C)(C)CCC[C@]13C(=O)O2 | > 40 | – | – | – | – | >40 | > 40 | >40 | – | > 40 | – | >40 | >40 | – | > 40 | – | >40 | > 40 | – | > 40 | IC50 (Vero [1]; vero): Not Active; IC50 (HEp-2 [2]; hep-2): Not Active; IC50 (A549 [3]; a549): Not Active; IC50 (MCF7 [4]; mcf7): Not Active; IC50 (HeLa [6]; hela): Not Active; IC50 (HEp-2 [7]; hep-2): Not Active; IC50 (MCF7 [10]; mcf7): Not Active; IC50 (Vero [11]; vero): Not Active; IC50 (HeLa [12]; hela): Not Active
CC(C)c1cc2c(c(O)c1O)[C@@]1(C(=O)O)CCCC(C)(C)[C@@H]1C[C@H]2Sc1ccccc1 | – | 21.1 | 15.2 | – | – | – | – | – | 11.1 | – | 18.9 | – | – | – | – | 6.1 | – | – | 4.8 | – | –
CO/N=C(\C(=O)N[C@@H]1C(=O)N2C(C(=O)O)=C(COC(C)=O)CS[C@H]12)c1csc(N)n1 [CEFOTAXIME] | > 40 | – | – | – | – | – | > 40 | – | – | > 40 | – | – | – | – | > 40 | – | – | > 40 | – | > 40 | MIC (Staphylococcus aureus; Staphylococcus aureus, ATCC 6538, 24 h, read-out: MIC): 1.25 µg/mL (≈ 2.74 µM); MIC (Bacillus subtilis; Bacillus subtilis, ATCC 6051, 24 h, read-out: MIC): 8 µg/mL (≈ 17.6 µM); MIC ([9]; Staphylococcus epidermidis, ATCC 14990, 24 h, read-out: MIC): 2.5 µg/mL (≈ 5.49 µM); MIC (Bacillus cereus; Bacillus cereus, ATCC 21772, 24 h): 10 µg/mL (≈ 22 µM)
CC(C)C1=CC2=C(C(=O)C1=O)[C@@]13CCCC(C)(C)[C@@H]1[C@@H](O)[C@@H]2OC3=O [ISOROSMAQUINONE] | – | > 60 | 39.5 | – | – | – | – | – | 30.8 | – | 39.2 | – | – | – | – | > 60 | – | – | 25 | – | –
Sc1ncnc2nc[nH]c12 [MERCAPTOPURINE ANHYDROUS] | – | 119 | 431 | 49.3 | 5.8 | – | – | – | 4.1 | – | 318 | – | – | 1.4 | – | 67.5 | – | – | 2.9 | – | IC50 (A549 [8]; [15]): 47 µM
